bovine MsrA act – activates bovine MsrA enzyme; 360,000 tested, 0.3% active; activation, % at 10.6 µM; purified bovine MsrA, absorbance read-out; AID 602163; in the data active = activation above about 7.5%;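 also: 0% = vehicle and 100% = reference activator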
AHR activator – activates the human aryl hydrocarbon receptor; P35869; AHR-responsive luciferase reporter cells, luminescence; activation, % at 5 µM; 320,000 tested, 2.5% active; in the data active = activation above about 47%;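 also: 0% = vehicle wells and 100% = reference agonist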
AI-2 QS modul – modulators of Vibrio harveyi AI-2 quorum sensing system; 300,000 tested, 0.4% active; activity change, % at 7.5 µM; Vibrio harveyi JMH597 AI-2 luminescence/OD600 ratio, 9 h; active compounds read low; strain lacks LuxN and CqsS sensors; 0 = neutral-control median; in the data active = activity change below about -75%, passing the limit was not always enough;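 also: luminescence divided by OD600 gain over 9 h not by final OD600 alone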
m5-HT2A agonist – mouse HTR2A agonism via beta-arrestin recruitment; P35363; CHO-K1 mHTR2A beta-arrestin complementation, luminescence; percent of 30 µM serotonin response; activation, % at 7.6 µM; 360,000 tested, 0.66% active;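 active = activation above a run cutoff, the mean activation of all tested compounds plus 3 SD, cut at about 14% in these data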;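 also: 0% = plate median of compound wells and 100% = 30 µM serotonin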
Target sequence (P35363 whole entry, looked up): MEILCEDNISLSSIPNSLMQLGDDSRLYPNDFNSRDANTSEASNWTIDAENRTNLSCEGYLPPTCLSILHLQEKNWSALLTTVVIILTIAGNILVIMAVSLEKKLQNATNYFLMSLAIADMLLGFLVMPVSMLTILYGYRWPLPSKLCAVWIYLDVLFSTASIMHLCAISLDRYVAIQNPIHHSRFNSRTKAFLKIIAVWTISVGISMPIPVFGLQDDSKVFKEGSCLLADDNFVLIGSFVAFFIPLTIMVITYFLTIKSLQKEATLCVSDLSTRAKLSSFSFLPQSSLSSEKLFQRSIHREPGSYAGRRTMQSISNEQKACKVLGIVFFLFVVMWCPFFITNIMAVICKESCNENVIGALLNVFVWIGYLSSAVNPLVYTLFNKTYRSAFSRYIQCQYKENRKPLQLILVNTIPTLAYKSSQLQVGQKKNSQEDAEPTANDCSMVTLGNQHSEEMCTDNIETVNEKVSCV
MsrA inhibitor – inhibitors of bovine MsrA; purified bovine MsrA, absorbance read-out; inhibition, % at 15.5 µM; 360,000 tested, 0.75% active; AID 651718; in the data active = inhibition above about 4.5%;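 also: 0% = vehicle wells with enzyme and 100% = reference inhibitor wells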
Tb MetRS inh – Trypanosoma brucei MetRS inhibition; purified T. brucei MetRS, ATP depletion, Kinase-Glo luminescence; inhibition, % at 11.9 µM; 360,000 tested, 0.4% active;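 active = inhibition above a per-plate cutoff of the control wells' mean inhibition plus 3 SD, cut at about 5.5% in these data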;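 also: 0% = DMSO wells median and 100% = median of wells with control inhibitor compound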
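assay system = parasite MetRS enzyme | timing = 15 min preincubation, 2 h reaction, all 25 °C | evaluation = percent inhibition relative to median high and low control wells | medium = HEPES buffer containing pyrophosphatase, BSA, spermine, DTT | compound = single dose, 11.9 µM final nominal, 0.9% final DMSO | detection = Kinase-Glo luminescence, ATP depletion format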
AHR act cf – confirmation of human aryl hydrocarbon receptor activators; shares compounds with AHR activator; human cells, AHR-responsive luciferase reporter, luminescence; activation, % at 9 µM; 2,300 tested, 87% active; AID 2845; in the data active = activation above about 49%;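 also: HepG2 hepatoma cells carrying a DRE-driven firefly luciferase reporter; 0% = vehicle wells and 100% = reference agonist wells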
PXR counter – PXR activation, counter-screen for AHR activators; AID 434939; cell-based PXR reporter, luciferase luminescence; activation, % at 11.6 µM; 2,300 tested, 88% active; shares compounds with AHR activator; in the data active = activation above about 11%;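 also: human hepatoma DPX-2 cells expressing full-length human PXR; 0% = DMSO and 100% = reference agonist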
An asterisk follows results filed as active; / = no result shown. Sampled rows, rich in hits. Any-hit rate of the full collection: about 4.4%.

SMILES | bovine MsrA act | AHR activator | AI-2 QS modul | m5-HT2A agonist | MsrA inhibitor | Tb MetRS inh | AHR act cf | PXR counter
CCCN1C(=O)c2cc(C(=O)Nc3ccc(OC)cc3OC)ccc2C1Nc1ccc(OC)cc1OC (stereo not drawn) | -1 | 107* | 16 | -2 | 0 | 0 | 79* | 64*
COc1cc(Cl)c(CC(=O)c2c[nH]c3ccccc23)cc1OC | -2 | 2 | 15 | -8 | -1 | 2 | / | /
CC[C@H](C)[C@H]1CNC(=O)C(=O)N1CC1CCN(CC(C)C)CC1 | / | / | / | / | -1 | / | / | /
CC(=O)Nc1ccc2cc3ccc(NC(C)=O)cc3nc2c1 | 1 | 107* | 28 | 0 | 2 | -1 | 81* | /
COc1cc(NC(=O)c2cc(CC(C)C)on2)c(OC)cc1Cl | -3 | 91* | -12 | -3 | 0 | -1 | 86* | 15*
COc1ccc(NC(=O)c2cc(C3CCCCN3C(=O)c3cc(C(C)(C)C)nn3C)on2)c(C)c1 (stereo not drawn) | -4 | / | / | 5 | 0 | 0 | / | /
CCn1c(C)cc2c(c1=O)C(c1ccncc1)C(C#N)=C(N)O2 (stereo not drawn) | 0 | -3 | 6 | 2 | 1 | -1 | / | /
O=C(NCc1n[nH]c(=S)n1Cc1ccccc1)c1ccccc1 | 1 | 1 | 29 | -4 | -1 | -1 | / | /
CCOc1ccc(/C=C/C(=O)c2c(O)cc(C)oc2=O)cc1 | -5 | 83* | 16 | 3 | 1 | -1 | 10 | 16*
C=CCNC(=O)C1CC1(c1cccc(C)c1)c1cccc(C)c1 (stereo not drawn) | -5 | 0 | 17 | 2 | 1 | 0 | / | /
Cc1cccc(NC(=S)N/N=C/c2ccc3c(c2)OCO3)c1 | -4 | 94* | 11 | -2 | 2 | 0 | 71* | 87*
C[C@H]1CN([C@@H](C)CO)C(=O)CCCn2nncc2CO[C@@H]1CN(C)Cc1ccccc1C(F)(F)F | 1 | / | / | 10 | 0 | -2 | / | /
Cc1nc(-c2cccnc2)sc1C(=O)Nc1ccc(C(F)(F)F)cc1 | 0 | 95* | 1 | 1 | 1 | -1 | 61* | 10*
CC(=O)c1cccc(Nc2cc(C)nc3ccccc23)c1 | -4 | 18 | 35 | 1 | 1 | 0 | / | /
COc1ccc(NC(=S)NC23CC4CC(CC(C4)C2)C3)cc1OC | 0 | 0 | 11 | -4 | 0 | 0 | / | /
Cc1ccccc1Nc1nc(-c2ccccc2)c(C(=O)Nc2cccnc2)s1 | -4 | 81* | 10 | 5 | 2 | -1 | 57* | 65*
Cc1cccc(NC(=O)c2cnc3sccn3c2=O)n1 | -7 | 168* | 51 | 6 | 2 | -1 | 135* | 14*
O=C(Nc1ccc2c(c1)OCO2)c1ccc(Cl)s1 | -10 | 113* | -16 | 5 | 0 | -1 | 85* | 34*
Cc1ccc(NC(=O)c2ccc(Cl)c(NC(=O)c3cccs3)c2)cc1 | -1 | 131* | 25 | -6 | 0 | 0 | 73* | 41*
COc1c2ccoc2c(OC[C@@H](O)C(C)(C)OC)c2oc(=O)ccc12 | 4 | 102* | 25 | -1 | 1 | 0 | 69* | 80*
O=C(CN1CCOCC1)N1CCOCC1 | -7 | / | / | 1 | 1 | 0 | / | /
Cc1cccc(-n2nc(CC#N)c(C#N)c2N)c1 | -2 | 14 | 3 | 2 | -1 | 0 | / | /
O=C(NCCC(=O)N(CCc1ccccc1)Cc1ccccc1)c1ccc(Br)cc1 | 0 | 3 | -6 | -12 | 1 | 2 | / | /
COc1cccc(Nc2nc(-c3cccs3)nc3ccccc23)c1 | -3 | 88* | 22 | 0 | 0 | 0 | 41 | 68*
CCN1CCn2c3c(c4cc(Cl)ccc42)CCCC31 (stereo not drawn) | 0 | 118* | 24 | -5 | 1 | 0 | 62* | 48*
CCCn1c(/C=C/c2ccccc2)nc2ccccc21 | -5 | 88* | 17 | -2 | 4 | -1 | 118* | 45*
Cc1ccc(NC(=O)C2CC(=O)N(c3ccccc3Cl)C2)cc1S(=O)(=O)N1CCOCC1 (stereo not drawn) | -9 | / | / | 3 | 1 | 0 | / | /
N#CC(C#N)=C1C=CC=CN1/C(=C\c1ccco1)C(=O)c1ccc(Cl)cc1 | -15 | 178* | / | -2 | 2 | 0 | 133* | 51*

Screens deposited in PubChem by several laboratories.
